Results on 25 compounds are retold here after ChEMBL document CHEMBL1149538, “A high-throughput assay for O-GlcNAc transferase detects primary sequence preferences in peptide substrates” (Bioorg Med Chem Lett, 2007).

Where a SMILES comes first, the peptide text is derived from it.

In the test the target is T1, UDP-N-acetylglucosamine--peptide N-acetylglucosaminyltransferase 110 kDa subunit (Homo sapiens) (UniProt O15294).
T1 sequence (whole entry): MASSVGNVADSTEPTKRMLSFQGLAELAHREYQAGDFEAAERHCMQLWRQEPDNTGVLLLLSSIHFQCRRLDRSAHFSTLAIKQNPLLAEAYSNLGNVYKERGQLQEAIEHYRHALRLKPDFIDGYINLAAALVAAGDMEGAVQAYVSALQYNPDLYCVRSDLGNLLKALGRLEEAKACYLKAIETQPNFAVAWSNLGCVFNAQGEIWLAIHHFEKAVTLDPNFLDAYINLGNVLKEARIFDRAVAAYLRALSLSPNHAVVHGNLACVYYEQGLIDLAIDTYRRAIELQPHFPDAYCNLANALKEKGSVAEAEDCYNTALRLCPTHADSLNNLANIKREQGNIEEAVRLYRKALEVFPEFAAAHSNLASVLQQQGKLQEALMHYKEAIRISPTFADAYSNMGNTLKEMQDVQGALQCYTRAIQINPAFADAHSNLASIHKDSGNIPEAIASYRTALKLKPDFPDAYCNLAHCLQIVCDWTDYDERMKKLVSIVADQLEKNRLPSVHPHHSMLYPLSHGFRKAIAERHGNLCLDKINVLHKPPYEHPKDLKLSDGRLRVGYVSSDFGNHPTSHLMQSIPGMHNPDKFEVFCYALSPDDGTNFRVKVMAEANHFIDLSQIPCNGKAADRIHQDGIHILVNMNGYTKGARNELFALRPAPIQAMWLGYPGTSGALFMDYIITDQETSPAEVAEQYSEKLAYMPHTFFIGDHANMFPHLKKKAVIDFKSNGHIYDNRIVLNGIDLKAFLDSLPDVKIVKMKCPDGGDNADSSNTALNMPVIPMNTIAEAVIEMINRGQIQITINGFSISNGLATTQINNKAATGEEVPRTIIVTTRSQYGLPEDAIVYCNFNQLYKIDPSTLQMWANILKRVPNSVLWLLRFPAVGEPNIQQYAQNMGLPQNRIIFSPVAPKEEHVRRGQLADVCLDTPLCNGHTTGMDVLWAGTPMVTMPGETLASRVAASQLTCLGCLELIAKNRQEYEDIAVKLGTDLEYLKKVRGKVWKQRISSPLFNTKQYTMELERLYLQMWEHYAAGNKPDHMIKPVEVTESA
Put plainly: Binding affinity to human OGT expressed in Escherichia coli […] cells assessed as alpha-FLAG-HRP activity relative to alpha-A-crystallin peptide by azido-ELISA. As to conditions: BL21-DE3. The gist of the method:
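Biotinylated peptides are reacted at saturating levels with Ni-column-purified human OGT from E. coli BL21(DE3), plus UDP-GlcNAz 62.5 μM, MgCl2 12.5 μM and β-mercaptoethanol 1 mM, for 4 h at 37 °C. Reactions are stopped with pH 4.5 sodium acetate and captured on NeutrAvidin. Product is tagged with phosphine-FLAG, detected by anti-FLAG-HRP/TMB at A450, normalized to the parent peptide after Ala-peptide background subtraction. Data are from 3 experiments, each in triplicate.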
A general note: An ELISA detects its analyte on a solid surface through an enzyme-linked reagent.
Regarding `CC[C@H](C)[C@H](NC(=O)[C@H](CO)NC(=O)[C@@H](NC(=O)[C@@H]1CCCN1C(=O)[C@@H](NC(=O)[C@H](C)N)[C@@H](C)CC)C(C)C)C(=O)N[C@@H](CCC(=O)O)C(=O)N[C@@H](CCC(=O)O)C(=O)N[C@@H](CCCCN)C(=O)O` (H-AIPVSIEEK-OH), the Activity came to 0.1.
As to `CC(C)[C@H](NC(=O)[C@@H]1CCCN1C(=O)[C@H](C)NC(=O)[C@H](C)N)C(=O)N[C@@H](CO)C(=O)N[C@@H](CCCNC(=N)N)C(=O)N[C@@H](CCC(=O)O)C(=O)N[C@@H](CCC(=O)O)C(=O)N[C@@H](CCCCN)C(=O)O` (H-AAPVSREEK-OH), the Activity amounted to 0.4.
Then `CC[C@H](C)[C@H](NC(=O)[C@H](C)N)C(=O)N[C@@H](CCCNC(=N)N)C(=O)N[C@H](C(=O)N[C@@H](CO)C(=O)N[C@@H](CCCNC(=N)N)C(=O)N[C@@H](CCC(=O)O)C(=O)N[C@@H](CCC(=O)O)C(=O)N[C@@H](CCCCN)C(=O)O)C(C)C` (H-AIRVSREEK-OH), with 0.2; and `CC[C@H](C)[C@H](NC(=O)[C@H](C)N)C(=O)N1CCC[C@H]1C(=O)N[C@H](C(=O)N[C@@H](CO)C(=O)N[C@@H](CCCNC(=N)N)C(=O)N1CCC[C@H]1C(=O)N[C@@H](CCC(=O)O)C(=O)N[C@@H](CCCCN)C(=O)O)C(C)C` (H-AIPVSRPEK-OH), with 4.7.
To `CC[C@H](C)[C@H](NC(=O)[C@H](C)N)C(=O)N[C@@H](C)C(=O)N[C@H](C(=O)N[C@@H](CO)C(=O)N[C@@H](CCCNC(=N)N)C(=O)N[C@@H](CCC(=O)O)C(=O)N[C@@H](CCC(=O)O)C(=O)N[C@@H](CCCCN)C(=O)O)C(C)C` (H-AIAVSREEK-OH) belongs 0.1.
To `CC[C@H](C)[C@H](NC(=O)[C@H](C)N)C(=O)N1CCC[C@H]1C(=O)N[C@H](C(=O)N[C@@H](CO)C(=O)N[C@@H](C)C(=O)N[C@@H](CCC(=O)O)C(=O)N[C@@H](CCC(=O)O)C(=O)N[C@@H](CCCCN)C(=O)O)C(C)C` (H-AIPVSAEEK-OH) belongs 0; to `CC[C@H](C)[C@H](NC(=O)[C@H](C)N)C(=O)N1CCC[C@H]1C(=O)N[C@H](C(=O)N[C@@H](CO)C(=O)N[C@@H](CCCNC(=N)N)C(=O)N[C@@H](CCC(=O)O)C(=O)N[C@@H](CCC(=O)O)C(=O)N[C@@H](CCCCN)C(=O)O)C(C)C` (H-AIPVSREEK-OH), 1.
In the case of `CC[C@H](C)[C@H](NC(=O)[C@H](C)N)C(=O)N1CCC[C@H]1C(=O)N[C@@H](CCC(=O)O)C(=O)N[C@@H](CO)C(=O)N[C@@H](CCCNC(=N)N)C(=O)N[C@@H](CCC(=O)O)C(=O)N[C@@H](CCC(=O)O)C(=O)N[C@@H](CCCCN)C(=O)O` (H-AIPESREEK-OH), the Activity turned out to be 0.2.
To `CC[C@H](C)[C@H](NC(=O)[C@H](C)N)C(=O)N1CCC[C@H]1C(=O)N[C@H](C(=O)N[C@@H](CO)C(=O)N[C@@H](CCC(=O)O)C(=O)N[C@@H](CCC(=O)O)C(=O)N[C@@H](CCC(=O)O)C(=O)N[C@@H](CCCCN)C(=O)O)C(C)C` (H-AIPVSEEEK-OH) belongs 0; to `CC[C@H](C)[C@H](NC(=O)[C@H](C)N)C(=O)N1CCC[C@H]1C(=O)N[C@H](C(=O)N[C@@H](CO)C(=O)N[C@@H](CCCNC(=N)N)C(=O)N[C@@H](CCC(=O)O)C(=O)N[C@@H](C)C(=O)N[C@@H](CCCCN)C(=O)O)C(C)C` (H-AIPVSREAK-OH), 0.6; to `CC[C@H](C)[C@H](NC(=O)[C@H](C)N)C(=O)N1CCC[C@H]1C(=O)N[C@@H](CCCNC(=N)N)C(=O)N[C@@H](CO)C(=O)N[C@@H](CCCNC(=N)N)C(=O)N[C@@H](CCC(=O)O)C(=O)N[C@@H](CCC(=O)O)C(=O)N[C@@H](CCCCN)C(=O)O` (H-AIPRSREEK-OH), 0.
Turning to `CC(C)[C@H](NC(=O)[C@@H]1CCCN1C(=O)[C@H](CCC(=O)O)NC(=O)[C@H](C)N)C(=O)N[C@@H](CO)C(=O)N[C@@H](CCCNC(=N)N)C(=O)N[C@@H](CCC(=O)O)C(=O)N[C@@H](CCC(=O)O)C(=O)N[C@@H](CCCCN)C(=O)O` (H-AEPVSREEK-OH), the Activity came out at 0.5.
Then `CC[C@H](C)[C@H](NC(=O)[C@H](C)N)C(=O)N1CCC[C@H]1C(=O)N[C@H](C(=O)N[C@@H](CO)C(=O)N1CCC[C@H]1C(=O)N[C@@H](CCC(=O)O)C(=O)N[C@@H](CCC(=O)O)C(=O)N[C@@H](CCCCN)C(=O)O)C(C)C` (H-AIPVSPEEK-OH), with 0.
On to `CC[C@H](C)[C@H](NC(=O)[C@@H](N)CCCNC(=N)N)C(=O)N1CCC[C@H]1C(=O)N[C@H](C(=O)N[C@@H](CO)C(=O)N[C@@H](CCCNC(=N)N)C(=O)N[C@@H](CCC(=O)O)C(=O)N[C@@H](CCC(=O)O)C(=O)N[C@@H](CCCCN)C(=O)O)C(C)C` (H-RIPVSREEK-OH), for which the Activity is 2.
Then `CC[C@H](C)[C@H](NC(=O)[C@H](C)N)C(=O)N1CCC[C@H]1C(=O)N[C@@H](C)C(=O)N[C@@H](CO)C(=O)N[C@@H](CCCNC(=N)N)C(=O)N[C@@H](CCC(=O)O)C(=O)N[C@@H](CCC(=O)O)C(=O)N[C@@H](CCCCN)C(=O)O` (H-AIPASREEK-OH), with 0.1; and `CC(C)[C@H](NC(=O)[C@@H]1CCCN1C(=O)[C@@H]1CCCN1C(=O)[C@H](C)N)C(=O)N[C@@H](CO)C(=O)N[C@@H](CCCNC(=N)N)C(=O)N[C@@H](CCC(=O)O)C(=O)N[C@@H](CCC(=O)O)C(=O)N[C@@H](CCCCN)C(=O)O` (H-APPVSREEK-OH), with 0.1; and `CC[C@H](C)[C@H](NC(=O)[C@H](C)N)C(=O)N1CCC[C@H]1C(=O)N[C@H](C(=O)N[C@@H](CO)C(=O)N[C@@H](CCCNC(=N)N)C(=O)N[C@@H](CCC(=O)O)C(=O)N1CCC[C@H]1C(=O)N[C@@H](CCCCN)C(=O)O)C(C)C` (H-AIPVSREPK-OH), with 0.3.
To `CC[C@H](C)[C@H](NC(=O)[C@H](C)N)C(=O)N[C@@H](CCC(=O)O)C(=O)N[C@H](C(=O)N[C@@H](CO)C(=O)N[C@@H](CCCNC(=N)N)C(=O)N[C@@H](CCC(=O)O)C(=O)N[C@@H](CCC(=O)O)C(=O)N[C@@H](CCCCN)C(=O)O)C(C)C` (H-AIEVSREEK-OH) belongs 0.
On to `CC[C@H](C)[C@H](NC(=O)[C@H](C)N)C(=O)N1CCC[C@H]1C(=O)N[C@H](C(=O)N[C@@H](CO)C(=O)N[C@@H](CCCNC(=N)N)C(=O)N[C@@H](CCCNC(=N)N)C(=O)N[C@@H](CCC(=O)O)C(=O)N[C@@H](CCCCN)C(=O)O)C(C)C` (H-AIPVSRREK-OH), for which the Activity is 0.6.
To `CC[C@H](C)[C@H](NC(=O)[C@@H](N)CCC(=O)O)C(=O)N1CCC[C@H]1C(=O)N[C@H](C(=O)N[C@@H](CO)C(=O)N[C@@H](CCCNC(=N)N)C(=O)N[C@@H](CCC(=O)O)C(=O)N[C@@H](CCC(=O)O)C(=O)N[C@@H](CCCCN)C(=O)O)C(C)C` (H-EIPVSREEK-OH) belongs 1; to `CC(C)[C@H](NC(=O)[C@@H]1CCCN1C(=O)[C@H](CCCNC(=N)N)NC(=O)[C@H](C)N)C(=O)N[C@@H](CO)C(=O)N[C@@H](CCCNC(=N)N)C(=O)N[C@@H](CCC(=O)O)C(=O)N[C@@H](CCC(=O)O)C(=O)N[C@@H](CCCCN)C(=O)O` (H-ARPVSREEK-OH), 0; to `CC[C@H](C)[C@H](NC(=O)[C@@H]1CCCN1C(=O)[C@@H](NC(=O)[C@H](C)N)[C@@H](C)CC)C(=O)N[C@@H](CO)C(=O)N[C@@H](CCCNC(=N)N)C(=O)N[C@@H](CCC(=O)O)C(=O)N[C@@H](CCC(=O)O)C(=O)N[C@@H](CCCCN)C(=O)O` (H-AIPISREEK-OH), 0.3.
On to `CC[C@H](C)[C@H](N)C(=O)N[C@H](C(=O)N1CCC[C@H]1C(=O)N[C@H](C(=O)N[C@@H](CO)C(=O)N[C@@H](CCCNC(=N)N)C(=O)N[C@@H](CCC(=O)O)C(=O)N[C@@H](CCC(=O)O)C(=O)N[C@@H](CCCCN)C(=O)O)C(C)C)[C@@H](C)CC` (H-IIPVSREEK-OH), for which the Activity stood at 1.6.
Then `CC[C@H](C)[C@H](NC(=O)[C@H](CCC(=O)O)NC(=O)[C@H](CCCNC(=N)N)NC(=O)[C@H](CO)NC(=O)[C@@H](NC(=O)[C@@H]1CCCN1C(=O)[C@@H](NC(=O)[C@H](C)N)[C@@H](C)CC)C(C)C)C(=O)N[C@@H](CCCCN)C(=O)O` (H-AIPVSREIK-OH), with 0.1.
Then `CC[C@H](C)[C@H](NC(=O)[C@H](C)N)C(=O)N1CCC[C@H]1C(=O)N[C@H](C(=O)N[C@@H](CO)C(=O)N[C@@H](CCCNC(=N)N)C(=O)N[C@@H](CCC(=O)O)C(=O)N[C@@H](CCCNC(=N)N)C(=O)N[C@@H](CCCCN)C(=O)O)C(C)C` (H-AIPVSRERK-OH), with 0.2.
